Structures are written as SMILES. Activity calls are given as the source filed them. No cut-off for these calls is given here.

Experiment [1] addresses Activin receptor type-1-like (Homo sapiens, UniProt P37023). Briefly: Inhibition of ACVRL1 (unknown origin) by LanthaScreen TR-FRET assay. The method in brief: (§1)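 Outsourced SelectScreen profiling using a LanthaScreen TR-FRET binding format, in which a tight-binding tracer is displaced from the kinase.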
In general terms: In TR-FRET formats the signal depends on donor and acceptor labels being close together.

Experiment [2] deals with T1, Bone morphogenetic protein receptor type-2 (Homo sapiens) (UniProt Q13873).
T1 sequence (whole entry): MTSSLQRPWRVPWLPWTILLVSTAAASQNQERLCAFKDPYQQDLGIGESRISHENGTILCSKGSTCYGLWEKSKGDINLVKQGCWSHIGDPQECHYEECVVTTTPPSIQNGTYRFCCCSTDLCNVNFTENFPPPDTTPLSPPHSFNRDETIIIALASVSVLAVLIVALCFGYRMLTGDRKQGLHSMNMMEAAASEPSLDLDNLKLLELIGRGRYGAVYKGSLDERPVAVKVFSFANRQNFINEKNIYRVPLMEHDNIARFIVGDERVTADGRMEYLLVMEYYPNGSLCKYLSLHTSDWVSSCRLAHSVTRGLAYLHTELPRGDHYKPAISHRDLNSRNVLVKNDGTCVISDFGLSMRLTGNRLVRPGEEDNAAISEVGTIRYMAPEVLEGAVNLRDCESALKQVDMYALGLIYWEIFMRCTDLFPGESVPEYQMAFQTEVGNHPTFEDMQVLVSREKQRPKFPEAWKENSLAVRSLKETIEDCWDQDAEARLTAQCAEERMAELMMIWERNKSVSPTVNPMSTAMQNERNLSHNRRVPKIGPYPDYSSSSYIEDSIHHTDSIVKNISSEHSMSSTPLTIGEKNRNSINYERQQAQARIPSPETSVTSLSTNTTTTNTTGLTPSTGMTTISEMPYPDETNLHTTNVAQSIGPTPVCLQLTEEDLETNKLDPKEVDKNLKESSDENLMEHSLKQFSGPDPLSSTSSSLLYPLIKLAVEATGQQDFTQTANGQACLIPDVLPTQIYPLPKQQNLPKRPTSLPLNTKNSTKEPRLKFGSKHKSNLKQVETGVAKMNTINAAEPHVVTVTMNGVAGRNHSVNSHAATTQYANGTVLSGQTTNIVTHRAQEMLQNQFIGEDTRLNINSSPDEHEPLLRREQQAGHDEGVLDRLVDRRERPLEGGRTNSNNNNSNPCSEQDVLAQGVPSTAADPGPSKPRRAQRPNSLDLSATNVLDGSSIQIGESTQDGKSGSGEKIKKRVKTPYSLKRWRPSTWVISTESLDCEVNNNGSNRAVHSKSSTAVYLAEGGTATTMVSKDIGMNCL
Briefly: Binding affinity to recombinant C-terminal 6His-tagged human BMPR2 (188 to 517 residues) expressed in Escherichia coli Rosetta assessed as change in melting temperature at 50 uM by SYPRO Orange dye based thermal shift assay. In short, it runs like this:
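BMPR2 kinase domain-His (purified by IMAC, anion exchange and size exclusion) at 1 μg per 10 μL reaction in 50 mM Tris–HCl pH 7.5, 150 mM NaCl with SYPRO Orange 5×. Compound at 50 μM. Scanned 20 to 95 °C with fluorescence read every 10 s. Tm from the melt curve; averages of three technical replicates.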

For experiment [3], the target named is T2, Activin receptor type-1 (Homo sapiens, UniProt Q04771).
T2 sequence (Q04771 whole entry): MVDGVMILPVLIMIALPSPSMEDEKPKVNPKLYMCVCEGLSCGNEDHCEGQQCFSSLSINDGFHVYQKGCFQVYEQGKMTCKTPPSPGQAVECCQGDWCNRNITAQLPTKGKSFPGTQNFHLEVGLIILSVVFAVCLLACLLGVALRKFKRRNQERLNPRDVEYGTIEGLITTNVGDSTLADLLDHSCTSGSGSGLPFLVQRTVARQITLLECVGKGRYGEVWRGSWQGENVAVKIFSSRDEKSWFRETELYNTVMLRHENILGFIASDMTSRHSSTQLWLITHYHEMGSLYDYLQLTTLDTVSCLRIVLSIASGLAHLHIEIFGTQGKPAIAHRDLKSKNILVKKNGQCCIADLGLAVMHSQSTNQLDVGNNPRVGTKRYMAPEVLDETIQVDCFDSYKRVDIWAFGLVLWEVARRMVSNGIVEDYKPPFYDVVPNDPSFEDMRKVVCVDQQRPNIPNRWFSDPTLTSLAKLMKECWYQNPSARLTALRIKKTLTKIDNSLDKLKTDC
Briefly: Inhibition of ACVR1 (unknown origin) by LanthaScreen TR-FRET assay. In short, it runs like this:
as §1

Experiment [4] relates to HEK293T. Briefly: Inhibition of BMP signalling pathway in BMP2-stimulated human HEK293T cells assessed as decrease in SMAD1 phosphorylation at 25 uM preincubated for 30 mins followed by BMP2 stimulation and measured after 15 mins by Western blot analysis. It is filed as cell-based. The note with it: time 45.0 min. In short, it runs like this:
(§2)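 HEK293T cells, 3 × 10^5 per well, starved overnight in DMEM with 2 mM glycine and 2% heat-inactivated FBS. Pretreated 30 min with inhibitor, then 5 ng/mL BMP2 for 15 min. Lysed in M-PER with protease inhibitors. Western blot for pSMAD1/5, SMAD1, SMAD5 and GAPDH, quantified by densitometry.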
For orientation: A western blot detects proteins with antibodies after separation by electrophoresis.

Experiment [5] relates to HEK293T. Briefly: Inhibition of BMP signalling pathway in BMP2-stimulated human HEK293T cells assessed as decrease in SMAD5 phosphorylation at 25 uM preincubated for 30 mins followed by BMP2 stimulation and measured after 15 mins by Western blot analysis. It is filed as cell-based. To be noted: time 45.0 min. In short, it runs like this:
as §2

Experiment [6] has as its system HUVEC. Briefly: Inhibition of BMP signalling pathway in BMP9-stimulated human HUVEC cells assessed as decrease in SMAD5 phosphorylation at 25 uM preincubated for 30 mins followed by BMP2 stimulation and measured after 15 mins by Western blot analysis. It is filed as cell-based. The note with it: time 45.0 min. In short, it runs like this:
(§3)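 HUVECs, about 3 × 10^5 per well, starved overnight in Kaighn's F-12 with 0.5% FBS and 30 μg/mL endothelial cell growth supplement. Pretreated 30 min with inhibitor, then stimulated with 0.5 ng/mL BMP9. Lysed in M-PER with protease and phosphatase inhibitors. Western blot for pSMAD1/5, SMAD1 and SMAD5, quantified by densitometry.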

The test system of experiment [7] is HUVEC. Briefly: Inhibition of BMP signalling pathway in BMP9-stimulated human HUVEC cells assessed as decrease in SMAD1 phosphorylation at 25 uM preincubated for 30 mins followed by BMP2 stimulation and measured after 15 mins by Western blot analysis. It counts as cell-based. To be noted: time 45.0 min. The method in brief: as §3

Sequence of Activin receptor type-1-like (P37023 whole entry): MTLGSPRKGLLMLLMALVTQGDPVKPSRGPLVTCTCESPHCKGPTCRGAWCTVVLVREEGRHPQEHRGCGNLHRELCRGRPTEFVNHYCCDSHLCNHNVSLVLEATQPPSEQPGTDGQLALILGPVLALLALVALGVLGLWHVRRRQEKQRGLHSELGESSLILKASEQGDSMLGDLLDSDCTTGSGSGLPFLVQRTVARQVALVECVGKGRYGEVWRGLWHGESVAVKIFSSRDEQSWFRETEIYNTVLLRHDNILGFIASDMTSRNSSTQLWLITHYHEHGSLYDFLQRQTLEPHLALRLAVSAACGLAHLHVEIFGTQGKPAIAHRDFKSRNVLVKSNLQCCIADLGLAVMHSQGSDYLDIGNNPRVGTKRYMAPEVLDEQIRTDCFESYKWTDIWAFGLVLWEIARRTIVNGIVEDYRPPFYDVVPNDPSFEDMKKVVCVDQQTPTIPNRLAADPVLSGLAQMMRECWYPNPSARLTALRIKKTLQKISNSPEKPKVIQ

In general, IC50 refers to the point on the concentration scale where inhibition reaches its midpoint. The term ΔTm denotes the shift of the melting midpoint relative to a reference. In the case of `CNC(=O)[C@@H]1CC[C@@H](n2c(-c3ccc4cnccc4c3)nc3ccc(C(=O)NCc4cccc(C(N)=O)c4)cc32)C1`, the IC50 in experiment [1] came to 267 nM; in experiment [3] it was 251 nM. Also, the ΔTm in experiment [2] is 15.7 °C.

As to `NC(=O)c1cccc(CNC(=O)c2ccc3nc(-c4ccc5cnccc5c4)n(C4CCCC4)c3c2)c1`, the values for the IC50 in experiment [1] and in experiment [3] were 131 nM and 124 nM, respectively. Further, the inhibition result in experiment [4], in experiment [5], in experiment [6] and in experiment [7] was “Active” throughout.

Turning to `COc1cnc(Nc2cccc(S(N)(=O)=O)c2)nc1N1CCN(c2ccccc2)C(=O)C1`, the inhibition result in experiment [4], in experiment [5], in experiment [6] and in experiment [7] was “Active” throughout.

With `CNC(=O)CCc1ccc(C(=O)NCc2cccc(N3CCN(c4nc(Nc5cccc(S(N)(=O)=O)c5)ncc4OC)CC3)c2)cc1`, the ΔTm in experiment [2] turned out to be 13.9 °C. In experiment [3], this molecule returned an IC50 above 1000 nM.
